# Experimental data from ChEMBL document CHEMBL4837207, “Discovery of pyrrolo[2,3-d]pyrimidine derivatives as potent Axl inhibitors: Design, synthesis and biological evaluation” (Eur J Med Chem, 2021).
# Legend:
# [1] = target: Mast/stem cell growth factor receptor Kit (Homo sapiens, UniProt P10721); experiment: Inhibition of Kit(unknown origin) by ELISA
# [2] = Inhibition of ABL (unknown origin) by ELISA; parameters: species or system Homo sapiens
# [3] = target: T1, Tyrosine-protein kinase receptor UFO (Homo sapiens, UniProt P30530); experiment: Inhibition of AXL (unknown origin) by ELISA
# T1 sequence (P30530 whole entry): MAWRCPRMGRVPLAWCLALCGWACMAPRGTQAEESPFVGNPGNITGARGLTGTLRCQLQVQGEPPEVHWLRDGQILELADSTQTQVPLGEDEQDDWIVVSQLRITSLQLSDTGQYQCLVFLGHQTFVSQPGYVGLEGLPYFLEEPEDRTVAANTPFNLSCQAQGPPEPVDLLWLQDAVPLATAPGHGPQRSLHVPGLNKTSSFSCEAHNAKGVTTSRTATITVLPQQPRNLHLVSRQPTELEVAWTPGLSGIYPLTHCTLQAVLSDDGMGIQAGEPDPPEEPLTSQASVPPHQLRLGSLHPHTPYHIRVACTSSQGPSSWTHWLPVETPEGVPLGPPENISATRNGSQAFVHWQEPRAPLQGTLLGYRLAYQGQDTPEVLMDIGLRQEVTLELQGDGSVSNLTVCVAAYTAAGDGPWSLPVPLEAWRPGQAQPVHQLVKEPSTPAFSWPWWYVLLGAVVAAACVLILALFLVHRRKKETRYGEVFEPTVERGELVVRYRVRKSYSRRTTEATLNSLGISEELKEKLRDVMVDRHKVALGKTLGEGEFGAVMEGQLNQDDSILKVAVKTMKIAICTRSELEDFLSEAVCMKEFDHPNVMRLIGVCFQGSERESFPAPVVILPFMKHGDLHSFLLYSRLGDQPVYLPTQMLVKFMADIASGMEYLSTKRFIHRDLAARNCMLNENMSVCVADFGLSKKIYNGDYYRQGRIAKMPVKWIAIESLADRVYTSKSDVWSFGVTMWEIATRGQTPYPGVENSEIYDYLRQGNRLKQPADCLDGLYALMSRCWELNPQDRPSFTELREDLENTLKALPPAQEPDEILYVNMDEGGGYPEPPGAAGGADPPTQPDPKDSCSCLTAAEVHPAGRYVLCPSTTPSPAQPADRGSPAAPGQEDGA
# [4] = target: Receptor tyrosine-protein kinase erbB-2 (Homo sapiens, UniProt P04626); experiment: Inhibition of ERBB2 (unknown origin) by ELISA
# Ephrin type-A receptor 2 = Ephrin type-A receptor 2 (Homo sapiens, UniProt P29317); experiment: Inhibition of EPHA2 (unknown origin) by ELISA
# [5] = target: Receptor tyrosine-protein kinase erbB-4 (Homo sapiens, UniProt Q15303); experiment: Inhibition of ERBB4 (unknown origin) by ELISA
# [6] = target: Epidermal growth factor receptor (Homo sapiens, UniProt P00533); experiment: Inhibition of EGFR (unknown origin) by ELISA
# BaF3 = experiment: Antitumor activity against mouse BaF3 cells stably expressing human TEL-AXL xenografted in nude mouse assessed as tumor growth inhibition at 50 to 100 mg/kg, po administered once daily for 14 consecutive days relative to control; assay type: functional; conditions: dose 50-100 mg/kg; time 14 day
# [7] = AUC (0 to infinity) in Sprague-Dawley rat at 3 mg/kg, po via gavage measured up to 24 hrs by LC-MS analysis; assay type: ADME, organism-based; parameters: route oral, dose 3 mg/kg, time <=24; conditions: in vivo
# Method in brief: (§1)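 Male Sprague-Dawley rats (n = 3) dosed once by oral gavage at 3 mg/kg as a solution in 5% DMSO/95% (0.5% CMC-Na). Blood sampled at 0.25, 0.5, 1, 2, 4, 6, 8 and 24 h, kept on wet ice, serum separated by centrifugation and stored at -20 °C. Serum levels measured by LC-MS/MS; parameters reported as means.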
# [8] = target: Platelet-derived growth factor receptor alpha (Homo sapiens, UniProt P16234); experiment: Inhibition of PDGFRalpha (unknown origin) by ELISA
# [9] = target: T2, Tyrosine-protein kinase receptor UFO (Mus musculus) (UniProt Q00993); experiment: Inhibition of AXL in mouse BaF3 cells assessed as reduction in AKT phosphorylation at S473 residue by Western blot analysis; assay type: cell-based; conditions: dose 0.1-10 nM
# T2 sequence (whole entry): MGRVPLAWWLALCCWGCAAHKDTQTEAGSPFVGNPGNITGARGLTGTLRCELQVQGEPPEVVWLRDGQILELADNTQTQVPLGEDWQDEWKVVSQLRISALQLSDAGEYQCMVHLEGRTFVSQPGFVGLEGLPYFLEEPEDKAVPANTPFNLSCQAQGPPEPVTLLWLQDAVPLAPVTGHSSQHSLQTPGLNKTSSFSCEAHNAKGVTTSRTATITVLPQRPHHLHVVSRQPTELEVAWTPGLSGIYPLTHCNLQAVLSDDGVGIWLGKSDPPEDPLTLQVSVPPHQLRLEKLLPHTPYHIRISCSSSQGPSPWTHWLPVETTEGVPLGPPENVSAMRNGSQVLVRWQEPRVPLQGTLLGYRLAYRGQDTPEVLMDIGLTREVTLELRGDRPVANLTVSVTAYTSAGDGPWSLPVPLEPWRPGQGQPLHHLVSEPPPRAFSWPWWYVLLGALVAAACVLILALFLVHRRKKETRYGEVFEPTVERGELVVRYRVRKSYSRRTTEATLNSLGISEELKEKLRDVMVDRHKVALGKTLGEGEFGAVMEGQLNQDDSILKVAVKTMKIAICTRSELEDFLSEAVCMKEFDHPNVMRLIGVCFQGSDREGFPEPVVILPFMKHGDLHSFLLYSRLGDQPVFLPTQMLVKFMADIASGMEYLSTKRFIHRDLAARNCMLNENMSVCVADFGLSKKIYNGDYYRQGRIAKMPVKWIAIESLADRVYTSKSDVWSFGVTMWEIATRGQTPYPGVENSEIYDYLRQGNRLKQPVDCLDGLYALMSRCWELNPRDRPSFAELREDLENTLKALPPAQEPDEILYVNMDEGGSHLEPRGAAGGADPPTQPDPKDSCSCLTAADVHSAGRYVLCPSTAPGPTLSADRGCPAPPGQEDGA
# Method in brief: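 Cells in exponential growth (BaF3 engineered to stably express constitutively active human wild-type TEL-Axl; MKN-45) exposed to the indicated concentrations for 2 h, then lysed in 1× SDS sample buffer. Phosphorylated proteins detected by Western blot.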
# [10] = target: Proto-oncogene tyrosine-protein kinase Src (Homo sapiens, UniProt P12931); experiment: Inhibition of SRC (unknown origin) by ELISA
# [11] = target: Platelet-derived growth factor receptor beta (Homo sapiens, UniProt P09619); experiment: Inhibition of PDGFRbeta (unknown origin) by ELISA
# [12] = Half life in Sprague-Dawley rat at 3 mg/kg, po via gavage measured up to 24 hrs by LC-MS analysis; assay type: ADME, organism-based; conditions: in vivo; method in brief: as §1
# [13] = target: Hepatocyte growth factor receptor (Homo sapiens, UniProt P08581); experiment: Inhibition of c-MET (unknown origin) by ELISA
# Hepatocyte growth factor receptor, sequence (P08581 whole entry): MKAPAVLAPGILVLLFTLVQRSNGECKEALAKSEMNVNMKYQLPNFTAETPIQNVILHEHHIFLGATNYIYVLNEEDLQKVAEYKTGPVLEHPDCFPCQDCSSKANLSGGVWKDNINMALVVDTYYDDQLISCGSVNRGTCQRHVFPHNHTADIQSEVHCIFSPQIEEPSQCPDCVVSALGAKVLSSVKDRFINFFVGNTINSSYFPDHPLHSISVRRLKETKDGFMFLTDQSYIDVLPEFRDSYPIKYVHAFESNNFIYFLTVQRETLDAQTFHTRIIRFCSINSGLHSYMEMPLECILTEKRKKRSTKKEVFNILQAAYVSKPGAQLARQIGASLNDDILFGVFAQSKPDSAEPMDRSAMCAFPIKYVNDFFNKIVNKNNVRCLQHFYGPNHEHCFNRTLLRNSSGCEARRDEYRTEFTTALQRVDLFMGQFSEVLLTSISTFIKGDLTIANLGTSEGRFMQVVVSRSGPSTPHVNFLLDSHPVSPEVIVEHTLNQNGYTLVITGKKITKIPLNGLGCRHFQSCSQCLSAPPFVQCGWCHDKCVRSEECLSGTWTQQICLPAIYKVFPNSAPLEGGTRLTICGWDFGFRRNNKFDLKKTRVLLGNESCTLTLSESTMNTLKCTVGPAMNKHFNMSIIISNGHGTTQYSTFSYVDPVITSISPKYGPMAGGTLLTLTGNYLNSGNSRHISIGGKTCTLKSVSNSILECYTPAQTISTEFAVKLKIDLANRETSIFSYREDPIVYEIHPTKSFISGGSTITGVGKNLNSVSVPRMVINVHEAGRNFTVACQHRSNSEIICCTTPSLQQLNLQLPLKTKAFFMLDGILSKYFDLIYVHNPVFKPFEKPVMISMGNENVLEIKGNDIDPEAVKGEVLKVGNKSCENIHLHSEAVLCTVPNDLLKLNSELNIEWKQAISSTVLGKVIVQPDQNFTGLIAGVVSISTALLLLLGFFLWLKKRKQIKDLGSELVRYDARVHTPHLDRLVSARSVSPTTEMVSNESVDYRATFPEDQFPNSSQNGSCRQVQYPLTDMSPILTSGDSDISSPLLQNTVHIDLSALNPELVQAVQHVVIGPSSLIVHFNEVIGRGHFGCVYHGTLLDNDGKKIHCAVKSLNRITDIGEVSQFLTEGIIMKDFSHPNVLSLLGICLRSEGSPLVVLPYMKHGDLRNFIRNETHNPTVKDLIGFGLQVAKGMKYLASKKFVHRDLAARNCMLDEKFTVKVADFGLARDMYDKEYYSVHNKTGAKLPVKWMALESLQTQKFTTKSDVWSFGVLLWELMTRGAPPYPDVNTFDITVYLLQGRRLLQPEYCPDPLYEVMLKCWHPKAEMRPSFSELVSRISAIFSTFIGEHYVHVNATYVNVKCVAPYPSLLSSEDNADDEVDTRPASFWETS
# Ephrin type-A receptor 2, sequence (P29317 whole entry): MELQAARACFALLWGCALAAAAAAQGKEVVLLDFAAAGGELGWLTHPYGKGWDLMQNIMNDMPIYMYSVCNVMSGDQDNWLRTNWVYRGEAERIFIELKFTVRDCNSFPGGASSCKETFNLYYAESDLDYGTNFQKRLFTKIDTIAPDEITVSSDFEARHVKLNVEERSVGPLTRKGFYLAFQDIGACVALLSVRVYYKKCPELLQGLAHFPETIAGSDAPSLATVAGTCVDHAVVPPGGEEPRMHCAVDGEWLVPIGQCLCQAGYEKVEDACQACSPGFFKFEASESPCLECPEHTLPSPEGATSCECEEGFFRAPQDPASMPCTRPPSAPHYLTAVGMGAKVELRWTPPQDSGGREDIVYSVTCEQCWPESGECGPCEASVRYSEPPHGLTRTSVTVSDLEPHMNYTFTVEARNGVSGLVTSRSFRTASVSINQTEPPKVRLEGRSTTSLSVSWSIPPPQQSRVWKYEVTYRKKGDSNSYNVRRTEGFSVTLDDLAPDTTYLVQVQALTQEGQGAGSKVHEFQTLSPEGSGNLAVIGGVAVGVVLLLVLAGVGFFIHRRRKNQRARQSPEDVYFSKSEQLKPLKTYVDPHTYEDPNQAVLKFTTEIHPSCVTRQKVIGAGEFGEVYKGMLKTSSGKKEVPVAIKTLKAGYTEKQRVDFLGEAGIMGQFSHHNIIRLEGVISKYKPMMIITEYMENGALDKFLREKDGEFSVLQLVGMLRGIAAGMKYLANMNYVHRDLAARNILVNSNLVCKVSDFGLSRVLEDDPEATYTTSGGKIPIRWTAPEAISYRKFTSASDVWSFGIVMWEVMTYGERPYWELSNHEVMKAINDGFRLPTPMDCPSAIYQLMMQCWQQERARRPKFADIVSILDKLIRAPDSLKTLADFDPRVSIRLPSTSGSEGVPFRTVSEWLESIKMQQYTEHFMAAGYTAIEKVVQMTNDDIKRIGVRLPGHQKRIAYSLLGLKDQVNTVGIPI
# Proto-oncogene tyrosine-protein kinase Src, sequence (P12931 2-536 limits assumed): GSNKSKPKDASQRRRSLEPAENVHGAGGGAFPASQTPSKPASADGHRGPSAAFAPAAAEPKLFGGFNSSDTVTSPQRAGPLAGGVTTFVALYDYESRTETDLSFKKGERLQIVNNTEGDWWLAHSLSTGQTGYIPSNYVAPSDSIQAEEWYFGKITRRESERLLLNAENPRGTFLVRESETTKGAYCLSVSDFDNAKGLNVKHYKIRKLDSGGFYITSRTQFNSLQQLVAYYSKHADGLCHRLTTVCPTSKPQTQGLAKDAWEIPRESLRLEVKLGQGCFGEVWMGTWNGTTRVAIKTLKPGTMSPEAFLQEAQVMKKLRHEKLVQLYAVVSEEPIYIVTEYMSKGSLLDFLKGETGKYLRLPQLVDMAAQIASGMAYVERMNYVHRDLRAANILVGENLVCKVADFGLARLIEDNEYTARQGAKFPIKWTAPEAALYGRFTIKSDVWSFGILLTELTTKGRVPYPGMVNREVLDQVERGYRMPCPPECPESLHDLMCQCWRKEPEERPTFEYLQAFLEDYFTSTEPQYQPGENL
# Epidermal growth factor receptor, sequence (P00533 whole entry): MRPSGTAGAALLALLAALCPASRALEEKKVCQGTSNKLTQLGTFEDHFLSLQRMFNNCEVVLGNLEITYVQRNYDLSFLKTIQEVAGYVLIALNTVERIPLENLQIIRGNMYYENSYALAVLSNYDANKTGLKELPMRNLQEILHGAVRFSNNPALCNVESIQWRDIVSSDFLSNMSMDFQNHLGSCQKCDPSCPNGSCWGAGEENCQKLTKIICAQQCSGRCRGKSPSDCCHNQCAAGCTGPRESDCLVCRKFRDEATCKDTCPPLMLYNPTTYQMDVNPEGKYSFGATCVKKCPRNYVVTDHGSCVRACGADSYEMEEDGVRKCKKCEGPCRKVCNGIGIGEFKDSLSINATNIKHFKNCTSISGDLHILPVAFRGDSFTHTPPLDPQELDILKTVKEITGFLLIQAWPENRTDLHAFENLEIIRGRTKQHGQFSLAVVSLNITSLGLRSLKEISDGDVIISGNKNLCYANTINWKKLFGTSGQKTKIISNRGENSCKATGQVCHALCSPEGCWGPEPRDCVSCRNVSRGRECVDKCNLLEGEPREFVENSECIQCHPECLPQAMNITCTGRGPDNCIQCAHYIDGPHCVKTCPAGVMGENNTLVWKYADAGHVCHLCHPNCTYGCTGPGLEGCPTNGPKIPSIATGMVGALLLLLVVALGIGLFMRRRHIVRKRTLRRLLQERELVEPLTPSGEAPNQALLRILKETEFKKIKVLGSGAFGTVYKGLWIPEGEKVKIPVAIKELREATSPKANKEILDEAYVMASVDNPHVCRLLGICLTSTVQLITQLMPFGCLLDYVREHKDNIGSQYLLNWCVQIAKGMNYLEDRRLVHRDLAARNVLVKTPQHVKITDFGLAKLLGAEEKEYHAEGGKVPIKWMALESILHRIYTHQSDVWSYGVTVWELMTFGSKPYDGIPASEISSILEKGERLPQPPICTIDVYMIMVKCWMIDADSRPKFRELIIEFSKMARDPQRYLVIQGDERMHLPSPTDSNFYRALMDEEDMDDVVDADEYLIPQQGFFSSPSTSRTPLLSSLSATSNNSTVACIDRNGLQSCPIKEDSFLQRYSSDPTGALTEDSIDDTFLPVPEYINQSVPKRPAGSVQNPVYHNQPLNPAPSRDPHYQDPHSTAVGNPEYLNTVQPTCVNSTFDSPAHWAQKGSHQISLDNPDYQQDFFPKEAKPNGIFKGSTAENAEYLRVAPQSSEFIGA
# Mast/stem cell growth factor receptor Kit, sequence (P10721 whole entry): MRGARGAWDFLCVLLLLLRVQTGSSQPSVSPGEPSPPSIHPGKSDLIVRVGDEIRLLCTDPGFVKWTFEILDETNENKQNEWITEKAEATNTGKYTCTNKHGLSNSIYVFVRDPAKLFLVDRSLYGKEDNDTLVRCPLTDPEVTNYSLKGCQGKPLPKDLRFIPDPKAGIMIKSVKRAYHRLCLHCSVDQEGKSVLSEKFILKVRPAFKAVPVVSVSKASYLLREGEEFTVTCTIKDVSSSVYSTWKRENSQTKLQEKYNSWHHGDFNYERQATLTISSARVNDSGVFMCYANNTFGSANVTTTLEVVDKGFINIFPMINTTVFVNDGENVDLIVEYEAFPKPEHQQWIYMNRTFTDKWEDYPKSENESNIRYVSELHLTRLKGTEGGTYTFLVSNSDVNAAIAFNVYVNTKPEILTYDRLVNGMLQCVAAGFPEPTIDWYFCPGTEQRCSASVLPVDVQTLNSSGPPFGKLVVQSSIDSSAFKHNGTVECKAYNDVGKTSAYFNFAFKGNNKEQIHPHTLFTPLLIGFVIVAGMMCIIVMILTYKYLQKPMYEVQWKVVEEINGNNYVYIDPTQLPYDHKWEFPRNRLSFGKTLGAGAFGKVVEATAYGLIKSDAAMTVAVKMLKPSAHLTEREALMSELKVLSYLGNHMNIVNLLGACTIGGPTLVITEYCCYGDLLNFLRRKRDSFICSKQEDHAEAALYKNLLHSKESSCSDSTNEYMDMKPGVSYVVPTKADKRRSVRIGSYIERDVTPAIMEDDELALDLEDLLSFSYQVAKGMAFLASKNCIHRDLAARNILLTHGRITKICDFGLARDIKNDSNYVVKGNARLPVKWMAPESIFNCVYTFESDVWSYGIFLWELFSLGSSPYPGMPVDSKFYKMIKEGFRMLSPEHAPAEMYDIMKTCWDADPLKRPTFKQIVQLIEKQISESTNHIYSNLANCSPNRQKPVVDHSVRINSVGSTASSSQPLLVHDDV
smiles,measurement,setting,value
CC(C)n1cc(C(=O)Nc2cc(F)c(-c3c[nH]c4ncnc(N)c34)cc2F)c(=O)c(-c2ccc(F)cc2)c1,IC50,[1],> 1000 nM
same,IC50,[2],> 1000 nM
same,IC50,[3],< 0.2 nM
same,IC50,[4],> 1000 nM
same,IC50,Ephrin type-A receptor 2,> 500 nM
same,IC50,[5],> 1000 nM
same,IC50,[6],> 1000 nM
same,TGI,BaF3,67.4%
same,AUC(0-inf),[7],44300 ng·h/mL
same,IC50,[8],> 1000 nM
same,inhibition,[9],Dose-Dependent Effect
same,IC50,[10],> 1000 nM
same,IC50,[11],> 1000 nM
same,half-life,[12],2.74 h
same,IC50,[13],4.5 nM
